Values joined by “and” are separate entries in the source; they are usually repeats but may differ in a detail not shown here. Equal values may be shown once.
Experiments:
P388 [1] = assay: Optimal dose administered ip as a solution in 0.1 mL of 30% v/v ethanol-water after intraperitoneal inoculation of 10e6 P388 leukemia cells.; type: functional, Mus musculus
Procedure, shortened: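 P388 leukemia cells (10^6) inoculated ip. Drug given ip in 30% v/v ethanol-water on days 1, 5 and 9, in mg/kg per day. The optimal dose is the one giving the best increase in lifespan over untreated tumor-bearing controls; >20% counted significant.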

Nucleic Acid [2] = assay: Inhibitory concentration against ethidium bromide binding to DNA [poly(dA-dT)]; type: nucleic-acid assay
Procedure, shortened: (§1)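 C50 is the micromolar drug concentration displacing 50% of ethidium bromide already bound to DNA, read by fluorescence. It is used as a comparative measure of DNA binding.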

Nucleic Acid [3] = assay: Inhibitory concentration against ethidium bromide binding to DNA [poly(dG-dC)]; type: nucleic-acid assay; procedure, shortened: as §1
L1210 = assay: Concentration of compound required to inhibit growth of L1210 leukemia cells in culture by 50%; type: functional, cell-based; details: Mus musculus
Procedure, shortened: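 L1210 leukemia cells grown in culture with continuous drug exposure for 70 h; IC50 in nanomolar, drug concentration giving 50% growth inhibition.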

[4] = In vitro inhibition of Escherichia coli DNA-dependent RNA polymerase using both calf thymus and phage T7 DNA template
Procedure, shortened: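 E. coli RNA polymerase (0.65 μg) added to template DNA (2.5 μg; calf thymus or phage T7) plus drug. TCA-pyrophosphate precipitates counted by scintillation; IC50 from inhibition curves, mean of 2–4 determinations.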

P388 [5] = assay: Percentage increase in life span (ILS) of compound treated tumor-bearing animals compared to tumor-bearing controls when treated at the optimal dose.; type: functional, Mus musculus
Procedure, shortened: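 P388 leukemia: 10^6 cells inoculated intraperitoneally; drug given i.p. in 30% v/v ethanol-water on days 1, 5 and 9. Dose is in mg/kg per day. ILS is the percent increase in lifespan over untreated tumor-bearing controls at the optimal dose. Values above 20% count as significant.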

Row | Compound | C50 (Nucleic Acid [2]) | C50 (Nucleic Acid [3]) | IC50 (L1210) | IC50 [4] | Optimal dose (P388 [1]) | ILS (P388 [5])
1 | Cl.O=C(CC(CC(=O)NCCCCCCNc1c2ccccc2nc2ccccc12)Nc1c2ccccc2nc2ccccc12)NCCCCCCNc1c2ccccc2nc2ccccc12 | 0.11 µM | 0.11 µM | 0.35 µM | 4.1 µM and 4 µM | 20 mg/kg/day | 21%
2 | Cl.O=C(CC(CC(=O)NCCCNc1c2ccccc2nc2ccccc12)Nc1c2ccccc2nc2ccccc12)NCCCNc1c2ccccc2nc2ccccc12 | 0.1 µM | 0.19 µM | 0.8 µM | 13.2 µM and 12.8 µM | 8.9 mg/kg/day | 
3 | Cl.O=C(CC(CC(=O)NCCNc1c2ccccc2nc2ccccc12)Nc1c2ccccc2nc2ccccc12)NCCNc1c2ccccc2nc2ccccc12 | 0.43 µM | 0.38 µM | 5.9 µM | 30.3 µM and 30 µM | 3.9 mg/kg/day | 
4 | NC(CC(=O)NCCCNc1c2ccccc2nc2ccccc12)CC(=O)NCCCNc1c2ccccc2nc2ccccc12 | 0.09 µM | 0.21 µM | 0.47 µM | 4.2 µM and 3.1 µM |  | 
5 | Cl.O=C(CC(CC(=O)NCCCCCNc1c2ccccc2nc2ccccc12)Nc1c2ccccc2nc2ccccc12)NCCCCCNc1c2ccccc2nc2ccccc12 | 0.35 µM | 0.25 µM | 0.58 µM | 4.1 µM and 4.5 µM | 8.9 mg/kg/day | 21%
6 | Cl.O=C(CCCC(=O)NCCCCNc1c2ccccc2nc2ccccc12)NCCCCNc1c2ccccc2nc2ccccc12 | 0.28 µM | 0.13 µM | 0.24 µM | 4.6 µM and 4.1 µM | 20 mg/kg/day | 30%
7 | Cl.O=C(CCCC(=O)NCCCCCNc1c2ccccc2nc2ccccc12)NCCCCCNc1c2ccccc2nc2ccccc12 | 0.28 µM | 0.24 µM | 0.17 µM | 5.2 µM and 4.2 µM | 20 mg/kg/day | 33%
8 | Cl.O=C(CC(CC(=O)NCCCCNc1c2ccccc2nc2ccccc12)Nc1c2ccccc2nc2ccccc12)NCCCCNc1c2ccccc2nc2ccccc12 | 0.08 µM | 0.13 µM | 2.3 µM | 5.9 µM and 5.4 µM | 8.9 mg/kg/day | 
9 | Cl.O=C(CC(CC(=O)NCCCCCCCNc1c2ccccc2nc2ccccc12)Nc1c2ccccc2nc2ccccc12)NCCCCCCCNc1c2ccccc2nc2ccccc12 | 0.1 µM | 0.14 µM | 0.59 µM | 4.6 µM and 3.7 µM | 20 mg/kg/day | 

More lines, main results first:

Row | C50 (Nucleic Acid [2]) | C50 (Nucleic Acid [3]) | IC50 (L1210) | IC50 [4] | Compound | Optimal dose (P388 [1]) | ILS (P388 [5])
10 | 0.15 µM | 0.23 µM | 0.96 µM | 6.2 µM and 4.5 µM | Cl.O=C(CCCC(=O)NCCCCCCCNc1c2ccccc2nc2ccccc12)NCCCCCCCNc1c2ccccc2nc2ccccc12 | 30 mg/kg/day | 
11 | 0.3 µM | 0.29 µM | 3.08 µM | 9.2 µM and 6.7 µM | Cl.O=C(CCCC(=O)NCCNc1c2ccccc2nc2ccccc12)NCCNc1c2ccccc2nc2ccccc12 | 30 mg/kg/day | 
12 | 0.22 µM | 0.33 µM | 0.25 µM | 4.9 µM and 4.7 µM | Cl.O=C(CCCC(=O)NCCCCCCNc1c2ccccc2nc2ccccc12)NCCCCCCNc1c2ccccc2nc2ccccc12 | 45 mg/kg/day | 
13 |  |  | 0.35 µM | 7.5 µM and 6.2 µM | Cl.O=C(CCCC(=O)NCCCNc1c2ccccc2nc2ccccc12)NCCCNc1c2ccccc2nc2ccccc12 | 13.3 mg/kg/day | 
